Source: ChEMBL document CHEMBL4002606, “Discovery of FZU-03,010 as a self-assembling anticancer amphiphile for acute myeloid leukemia” (Bioorg Med Chem Lett, 2017)
Active and inactive are the calls of the source. The calls are words filed in the database; no cut-off is given here.

Legend:
[1] = system: HL-60; experiment: Growth inhibition of human HL60 cells after 48 hrs by MTT assay; type: functional, cell-based; settings: HL-60, 48 h
Summary of the method: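 HL-60 human promyelocytic leukemia cells; proliferation inhibition of the cells measured and reported as IC50; values are mean ± SE of at least three independent experiments.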

[2] = system: HL-60; experiment: Growth inhibition of human HL60 cells at 2.5 uM after 48 hrs by MTT assay relative to control; type: functional; settings: for inhibition of growth at 2.5 µM: HL-60, 48 h, read-out: GI
[3] = system: HL-60; experiment: Growth inhibition of human HL60 cells at 20 uM after 48 hrs by MTT assay relative to control; type: functional; settings: for inhibition of growth at 20 µM: HL-60, 48 h, read-out: GI
[4] = system: HL-60; experiment: Growth inhibition of human HL60 cells at 10 uM after 48 hrs by MTT assay relative to control; type: functional; settings: for inhibition of growth at 10 µM: HL-60, 48 h, read-out: GI
[5] = system: HL-60; experiment: Growth inhibition of human HL60 cells at 1.25 uM after 48 hrs by MTT assay relative to control; type: functional; settings: for inhibition of growth at 1.25 µM: HL-60, 48 h, read-out: GI
[6] = system: HL-60; experiment: Growth inhibition of human HL60 cells at 5 uM after 48 hrs by MTT assay relative to control; type: functional; settings: for inhibition of growth at 5 µM: HL-60, 48 h, read-out: GI
[7] = system: HL-60; experiment: Growth inhibition of human HL60 cells at 40 uM after 48 hrs by MTT assay relative to control; type: functional; settings: for inhibition of growth at 40 µM: HL-60, 48 h, read-out: GI
[8] = system: HL-60; experiment: Growth inhibition of human HL60 cells at 0.63 uM after 48 hrs by MTT assay relative to control; type: functional; settings: for inhibition of growth at 0.63 µM: HL-60, 48 h, read-out: GI
[9] = organism: Homo sapiens; experiment: Inhibition of PI3K in human HL60 cells assessed as reduction in Akt phosphorylation at Ser473-residue up to 4 uM after 24 hrs by Western blot method; type: cell-based
Summary of the method: (§1)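 HL-60 cells treated at different concentrations; lysates probed with specific antibodies against procaspase-3, cleaved caspase-9, PARP, Bcl-2, phospho-P70S6K and phospho-Akt; actin used as loading control.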

[10] = system: HL-60; experiment: Induction of apoptosis in human HL60 cells assessed as PARP cleavage up to 4 uM after 24 hrs by Western blot method; type: functional, cell-based; summary of the method: as §1
[11] = target: Serine/threonine-protein kinase mTOR (Homo sapiens) (UniProt P42345); experiment: Inhibition of mTOR in human HL60 cells assessed as reduction in P70S6K phosphorylation at Thr389-residue up to 4 uM after 24 hrs by Western blot method; type: cell-based; summary of the method: as §1
[12] = system: HL-60; experiment: Induction of apoptosis in human HL60 cells assessed as caspase-9 cleavage after 24 hrs by Western blot method; type: functional, cell-based; summary of the method: as §1
[13] = Induction of nanoparticle formation in DMSO/deionized water after 25 days by dynamic light scattering assay
[14] = system: HL-60; experiment: Induction of apoptosis in human HL60 cells assessed as downregulation of Bcl2 expression up to 4 uM after 24 hrs by Western blot method; type: functional, cell-based; summary of the method: as §1
[15] = Induction of nanoparticle formation in DMSO/deionized water at 1.5 mg/ml
[16] = system: HL-60; experiment: Induction of apoptosis in human HL60 cells assessed as downregulation of procaspase-3 expression after 24 hrs by Western blot method; type: functional, cell-based; summary of the method: as §1
[17] = Aqueous solubility of the compound in water by HPLC method; type: physicochemical
[18] = system: HL-60; experiment: Induction of apoptosis in human HL60 cells assessed as downregulation of Bcl2 expression up to 80 uM after 24 hrs by Western blot method; type: functional, cell-based; summary of the method: as §1
[19] = system: HL-60; experiment: Induction of apoptosis in human HL60 cells assessed as live cells at 80 uM after 24 hrs by Annexin V-PE/7AAD staining based flow cytometry (reference value: 90.9%); type: functional
[20] = system: HL-60; experiment: Induction of apoptosis in human HL60 cells assessed as late apoptotic cells at 80 uM after 24 hrs by Annexin V-PE/7AAD staining based flow cytometry (reference value: 3.64%); type: functional
[21] = system: HL-60; experiment: Induction of apoptosis in human HL60 cells assessed as necrotic cells at 80 uM after 24 hrs by Annexin V-PE/7AAD staining based flow cytometry (reference value: 1.08%); type: functional
[22] = target: Serine/threonine-protein kinase mTOR (Homo sapiens) (UniProt P42345); experiment: Inhibition of mTOR in human HL60 cells assessed as reduction in P70S6K phosphorylation at Thr389-residue up to 80 uM after 24 hrs by Western blot method; type: cell-based; summary of the method: as §1
[23] = system: HL-60; experiment: Induction of apoptosis in human HL60 cells assessed as early apoptotic cells at 80 uM after 24 hrs by Annexin V-PE/7AAD staining based flow cytometry (reference value: 4.42%); type: functional
[24] = organism: Homo sapiens; experiment: Inhibition of PI3K in human HL60 cells assessed as reduction in Akt phosphorylation at Ser473-residue up to 80 uM after 24 hrs by Western blot method; type: cell-based; summary of the method: as §1
[25] = system: HL-60; experiment: Induction of apoptosis in human HL60 cells assessed as PARP cleavage up to 80 uM after 24 hrs by Western blot method; type: functional, cell-based; summary of the method: as §1

Compound	IC50 [1] [µM]	inhibition of growth at 2.5 µM [2] [%]	inhibition of growth at 20 µM [3] [%]	inhibition of growth at 10 µM [4] [%]	inhibition of growth at 1.25 µM [5] [%]	inhibition of growth at 5 µM [6] [%]	inhibition of growth at 40 µM [7] [%]	inhibition of growth at 0.63 µM [8] [%]	growth inhibition (GI) [8]	also measured
C[C@H]1[C@H](C)CC[C@]2(C(=O)N3CCNCC3)CC[C@]3(C)C(=CC[C@@H]4[C@@]5(C)CCC(=O)C(C)(C)[C@@H]5CC[C@]43C)[C@H]12	2.64	43.7	92.5	92.7	22.5	82.2	94.8	10.6		
C[C@H]1[C@H](C)CC[C@]2(C(=O)O)CC[C@]3(C)C(=CC[C@@H]4[C@@]5(C)CCC(=O)C(C)(C)[C@@H]5CC[C@]43C)[C@H]12 [URSONIC ACID]	> 40								inactive	growth inhibition (GI) [2]: inactive; growth inhibition (GI) [3]: inactive; growth inhibition (GI) [4]: inactive; growth inhibition (GI) [5]: inactive; growth inhibition (GI) [6]: inactive; growth inhibition (GI) [7]: inactive
COc1cccc2c1C(=O)c1c(O)c3c(c(O)c1C2=O)C[C@@](O)(C(=O)CO)C[C@@H]3O[C@H]1C[C@H](N)[C@H](O)[C@H](C)O1 [DOXORUBICIN]	< 0.63	85.6	> 99	> 99	82.5	95.4	> 99	80.8		
CC(=O)NN/C=C1/C[C@]2(C)[C@H]3CC=C4[C@@H]5[C@@H](C)[C@H](C)CC[C@]5(C(=O)O)CC[C@@]4(C)[C@]3(C)CC[C@H]2C(C)(C)C1=O	5.64	28.8	69.7	61.7	20.7	41.7	93.1	9.96		
C[C@H]1[C@H](C)CC[C@]2(C(=O)N(CCO)CCO)CC[C@]3(C)C(=CC[C@@H]4[C@@]5(C)Cc6cn[nH]c6C(C)(C)[C@@H]5CC[C@]43C)[C@H]12	5.21	19.3	94	86.8	2.47	64.8	93.6	3.54		
C[C@H]1[C@H](C)CC[C@]2(C(=O)N3CCNCC3)CC[C@]3(C)C(=CC[C@@H]4[C@@]5(C)Cc6cn[nH]c6C(C)(C)[C@@H]5CC[C@]43C)[C@H]12										inhibition [9]: Active; Activity [10]: Active; inhibition [11]: Active; Activity [12]: Dose-dependent effect; Activity [13]: Active; Activity [14]: Active; Activity [15]: Active; Activity [16]: Dose-dependent effect
C=CCNc1nc2c(s1)C[C@]1(C)[C@H]3CC=C4[C@@H]5[C@@H](C)[C@H](C)CC[C@]5(C(=O)O)CC[C@@]4(C)[C@]3(C)CC[C@H]1C2(C)C	> 40	4.73	34.7	20.3	0.33	13.4	49.8		inactive	
C[C@H]1[C@H](C)CC[C@]2(C(=O)N3CCNCC3)CC[C@]3(C)C(=CC[C@@H]4[C@@]5(C)Cc6cn[nH]c6C(C)(C)[C@@H]5CC[C@]43C)[C@H]12.Cl										solubility [17]: > 150 µg/mL
C[C@H]1[C@H](C)CC[C@]2(C(=O)O)CC[C@]3(C)C(=CC[C@@H]4[C@@]5(C)Cc6sc(N)nc6C(C)(C)[C@@H]5CC[C@]43C)[C@H]12	40		12.9				59.2		inactive	growth inhibition (GI) [2]: inactive; growth inhibition (GI) [4]: inactive; growth inhibition (GI) [5]: inactive; growth inhibition (GI) [6]: inactive
C[C@H]1[C@H](C)CC[C@]2(C(=O)O)CC[C@]3(C)C(=CC[C@@H]4[C@@]5(C)CC[C@H](O)C(C)(C)[C@@H]5CC[C@]43C)[C@H]12 [URSOLIC ACID]	> 40								inactive	Activity [18]: inactive; Activity [19]: 83.4%; growth inhibition (GI) [2]: inactive; growth inhibition (GI) [3]: inactive; growth inhibition (GI) [4]: inactive; Activity [12]: Dose-dependent effect; Activity [20]: 2.43%; growth inhibition (GI) [5]: inactive; Activity [21]: 0.835%; growth inhibition (GI) [6]: inactive; inhibition [22]: Active; growth inhibition (GI) [7]: inactive; Activity [23]: 13.3%; inhibition [24]: Active; Activity [16]: Dose-dependent effect; Activity [25]: Active
C[C@H]1[C@H](C)CC[C@]2(C(=O)N(CCO)CCO)CC[C@]3(C)C(=CC[C@@H]4[C@@]5(C)CCC(=O)C(C)(C)[C@@H]5CC[C@]43C)[C@H]12	7.04	12.4	86.5	53.7	8.43	26.7	92.7	9.32		
C[C@H]1[C@H](C)CC[C@]2(C(=O)O)CC[C@]3(C)C(=CC[C@@H]4[C@@]5(C)C/C(=C/O)C(=O)C(C)(C)[C@@H]5CC[C@]43C)[C@H]12	5.44	33.9	72.4	67	18.5	50.3	89.8	9.03		
